# Source: PubChem (SRMLSC)
# The entries come from a sample that favours hits as a whole.
# PTEN del growth – growth suppression of PTEN-null HCT116, primary screen, cell-based, CellTiter-Glo | HCT116 PTEN-null viability, 60 h; active compounds read low | viability, % at 10 µM | 140,000 tested, 1.2% active;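 active means viability at or below a set limit, 4 SD under the median of all tested compounds, cut at about 3.7% in these data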;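 further: PTEN knockout HCT116 line with beta catenin targeted HCT116 as companion control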
# HUVEC prolif 384 – inhibitors of HUVEC proliferation, primary screen, cell-based, 384-well | CellTiter-Glo luminescence, 72 h; active compounds read low | 86,000 tested, 1.1% active | AID 648, 2007 | viability, % at 10 µM (by protocol);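 active means viability at or below 30%; inactive means viability above 30%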;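 further: 100% = median luminescence of DMSO-only cell control wells on each plate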
# bCat KO growth – primary screen for growth suppressors in beta-catenin knockout HCT116 cells (colon tumor, human); 140,000 tested, 1.5% active; HCT116 beta-catenin knockout viability, CellTiter-Glo, 60 h; active compounds read low; viability, % at 10 µM; AID 818, 2007;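 active means viability at or under a set limit, the compound median less 4 SD, cut at about 6% in these data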;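 further: 0% = Hyamine 1622 control at 20 µM and 100% = untreated cell control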
# Fibroblast inh – antiproliferative effect on LL 47 fibroblasts – human, LL 47 cells, CellTiter-Glo luminescence, primary screen; LL 47 human lung fibroblast viability, ATP luminescence; active compounds read low; 85,000 tested, 1.1% active; AID 719, 2007; viability, % at 10 µM;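 active means viability at or below 50% in the single dose screen; inactive means viability above 50%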;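 further: compound exposure lasted 72 h before the ATP readout; 100% = median luminescence of untreated cell-only wells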
#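 Test system: LL 47 human lung fibroblasts / Quantity: 1,150 cells in each well / Medium: IMEM growth medium with 15% fetal bovine serum / Incubation: 72 h compound exposure at 37 °C after overnight plating / Detection: CellTiter-Glo luminescence measuring cellular ATP / Read-out: % viability versus median cells-only luminescence / Benchmarks: cell-only wells, no compound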
# H69AR inhibit – proliferation blockers of H69AR lung cancer cells, primary screen, cell-based, human, 86K library. 85,000 tested, 6% active. H69AR lung tumor viability, ATP luminescence, 72 h; active compounds read low. viability, % at 10 µM;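 active means viability at or below 40%; inactive means viability above 40%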;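 further: multidrug resistant small cell line overexpressing MRP-1 efflux transporter; 100% = mean luminescence of untreated control wells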
# The depositor's hits bear a star; . = not tested or not shown.
SMILES,PTEN del growth,HUVEC prolif 384,bCat KO growth,Fibroblast inh,H69AR inhibit
COc1ccccc1-n1c(-c2ccoc2)nc2ccccc2c1=O,81.9,.,89.6,.,.
O=c1c2ccccc2nc(-c2ccoc2)n1-c1ccccc1Cl,33.9,86.3,36.2,97.7,34.1*
Cc1cc(Cl)ccc1OC(C)C(=O)O (configuration not stated),87.2,92.4,91.9,93.0,93.9
CC(C)OC(=O)c1c(N)n(CC2CCCO2)c2nc3ccccc3nc12 (configuration not stated),89.0,86.9,92.8,.,33.9*
CCCC1(CCC)C(=O)NC(=NCc2ccccc2)NC1=O,45.6,51.1,24.7,52.9,28.8*
CC(C)CCn1c(N)c(C(=O)OCC2CCCO2)c2nc3ccccc3nc21 (configuration not stated),29.6,59.8,33.8,90.7,20.4*
O=C(O)C1CN2CCC1CC2 (configuration not stated),92.8,91.4,95.1,97.1,92.4
CCOc1ccc(-c2cc(C(=O)N3CCC4(CC3)OCCO4)c3ccccc3n2)cc1,.,74.5,.,95.5,82.8
Cc1ccc(Cn2nnnc2CN2CCC(n3nnc4cc(C)ccc43)CC2)cc1,43.0,65.3,47.3,89.6,26.8*
CC1CCC(C(=O)NC(C(=O)N2CCC3(CC2)OCCO3)C(C)C)CC1 (configuration not stated),90.2,101.7,84.8,95.1,91.5
CC1(C)N=C(c2ccccc2)[C@@H]2C(c3ccc([N+](=O)[O-])cc3)N21 (some centres not stated),86.6,.,86.6,.,.
O=C(c1ccc2c(=O)n(Cc3ccc4c(c3)OCO4)c(=S)[nH]c2c1)N1CCC2(CC1)OCCO2,86.3,101.3,90.2,99.7,31.6*
CC(=Nc1ccc2c(c1)CCC2)c1c(O)n(C2CCCCC2)c(=O)[nH]c1=O,95.4,42.1,54.1,37.2*,40.4
COc1ccccc1N1CCN(Cc2cccc(OC)c2O)CC1,80.9,.,90.4,.,.
CCOC(=O)C1=C(N)Oc2cc(C)oc(=O)c2C12C(=O)N1c3c(cccc32)C(C)=CC1(C)C (configuration not stated),62.6,82.6,31.4,98.5,72.8
CC12CCC3C(CCC4C/C(=N/O)CCC43C)C1CCC2O (configuration not stated),88.8,.,93.1,.,.
Fc1ccc2c(c1)nnn2C1CCN(Cc2c(Cl)cccc2Cl)CC1,72.1,88.8,83.2,96.1,87.5
Cc1ccc(Cn2nnnc2CN2CCC(n3nnc4cc(C(F)(F)F)ccc43)CC2)cc1,43.2,53.9,47.0,75.5,2.0*
Cn1nc(N)c2c1N=P(N1CCOCC1)(N1CCOCC1)N=C2c1ccccc1,95.3,103.0,91.8,98.1,104.7
COc1cccc(-n2c(CN3CCN(C)CC3)nc3ccc([N+](=O)[O-])cc3c2=O)c1,67.7,.,71.5,.,.
Cn1c(CN2CCN(C(=O)COc3ccccc3)CC2)nc2cc([N+](=O)[O-])ccc21,84.7,.,84.4,.,.
CC(C)CCOC(=O)c1c(N)n(CC2CCCO2)c2nc3ccccc3nc12 (configuration not stated),44.4,66.5,41.7,99.4,51.7
CCOC(=O)C1=C(N)Oc2cc(C)oc(=O)c2C12C(=O)N1c3c(cc(OC)cc32)C(C)=CC1(C)C (configuration not stated),42.6,90.6,60.0,96.3,31.4*
COc1ccc(N=C(C)c2c(O)n(C3CCCCC3)c(=O)[nH]c2=O)c(OC)c1,64.5,82.0,67.7,94.0,67.2
Cc1ccc(-c2cc(C(F)F)n3ncc(C(=O)N4CCC5(CC4)OCCO5)c3n2)cc1,93.7,91.0,76.9,97.5,56.4
O=C(NCc1ccc(C(=O)N2CCC3(CC2)OCCO3)cc1)c1ccc2c(c1)OCO2,.,97.8,90.5,98.6,89.9
FC(F)(F)c1ccc2c(c1)nnn2C1CCN(Cc2nnnn2Cc2ccccc2)CC1,42.2,70.4,54.7,92.8,.
CCOC(=O)c1c(C)n(Cc2ccccc2)c2ccc(OCC(O)Cn3nc(C)cc3C)cc12 (configuration not stated),65.7,61.3,73.5,99.8,12.2*
